# Source: PubChem
# Only some compounds are listed: those with a hit (about 1.7% of all), similar ones and a draw of the others.
# Cneo AK release = Cryptococcus neoformans lysis via adenylate kinase release | 360,000 compounds, 0.2% hits | C. neoformans lysis, adenylate kinase release luminescence, 4 h; normalised: neutral wells 0, clomiphene wells 100 | lysis activity, % at 15 µM;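 active means mean lysis activity across replicates of at least 80%, whatever share of replicates individually reach that level; inactive means mean lysis activity below 80%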
#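 Assay system: C. neoformans cells. Amount: yeast cell density of 5 × 10^6 cells/mL. Technique: AK luminescence. Buffer or medium: YPD. Times: static 4 h at 37 °C with compound, 1 h detection. Dosing: single-point compound dose. Read-out: lysis from increased AK signal.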
# CFTR F508del cor = correctors of CFTR F508del function in bronchial epithelial cells. CFBE cells, YFP halide quenching; stimulated with forskolin plus potentiator P3; % fluorescence drop versus neutral controls. activity (quench increase), % at 7.58 µM. 350,000 compounds, 0.36% hits. AID 720511;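 active means mean added fluorescence quench of at least 8% versus neutral control, with both replicates also reaching 8%; inconclusive means only one of the mean or replicate conditions met; inactive means mean below 8% and not both replicates reaching 8%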;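 further: cells transiently co-express mutant CFTR-F508del with the halide-sensitive YFP; corrector assay measuring rescue of mutant channel to the surface after 24 h compound exposure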
# rRNA inh HTS = selective bacterial rRNA inhibition in E. coli | E. coli WT GFP vs humanized-ribosome RFP mutants, fluorescence, 24 h; hits give low values; DMSO median 0, no signal -100 | GFP signal change (wild-type ribosome), % (no concentration beside the values) | 350,000 compounds, 1.6% hits | AID 720706;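 active means significant combined selectivity score with lowered wild-type GFP, culture density cut under 30%, mutant RFP and density less affected; inactive means any of these conditions unmet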
# CaV13 FRET inh = Disruptors of the CACNA1D IQ motif to Ca2+-dependent inactivation inhibitor domain association, primary screening, Förster resonance energy transfer in intact living …; HEK cells, CFP/YFP FRET ICDI-IQ, plate reader, 10 min; percent FRET-ratio fall versus neutral wells; inhibition, % at 12.3 µM; 340,000 compounds, 0.098% hits; AID 743397;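 active means mean replicate inhibition of at least 30% and at least 1% of replicates passing that level; inconclusive means only one of the two criteria is met; inactive means neither criterion is met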;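 further: 0% = median of the neutral control wells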
# HepG2 tox = HepG2 cell cytotoxicity. 30 tested, under 10 active. activity change, negative = cytotoxicity, unspecified at 26 µM. HepG2 viability, ATP luminescence, 72 h. AID 743480. shares compounds with rRNA inh HTS;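 active means compounds whose fitted half-maximal signal-loss concentration is at most twice their highest valid dose; inconclusive means flat curve with 30 to 70% signal loss, or poor fit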
# AID977621 = wild-type E. coli growth inhibition versus H69 humanized strain – H69 mutant RFP, wild-type GFP, cherry-pick, dose response; shares compounds with rRNA inh HTS; fluorescence, 24 h; activity change, negative = inhibition at 50 µM; 1,900 tested, under 10 active; AID 977621;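 active means Wild-type ribosome reporter drop at least double the humanized mutant ribosome reporter drop, growth loss under a set limit; inconclusive means no clear call, values can overlap the other calls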;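 further: wild-type GFP and H69 mutant RFP strains grown together 50/50 in each well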
# AID977628 = E. coli growth inhibition, wild-type GFP versus h24 humanized RFP strain, dose response, h24 mutant RFP vs wild-type GFP, cherry-pick. shares compounds with rRNA inh HTS. E. coli WT GFP strain growth, fluorescence, 24 h. activity change, negative = inhibition at 50 µM. 1,900 tested, under 10 active. AID 977628;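 active means compound lowering the normal-ribosome reporter at least twice as much as the humanized-ribosome reporter, growth loss under a set limit; inconclusive means no clear call, values can overlap the other calls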;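 further: wild-type GFP and h24 humanized RFP strains co-cultured 1 to 1 per well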
# The depositor's hits bear a star; ? = inconclusive; · = no result given.
SMILES,Cneo AK release,CFTR F508del cor,rRNA inh HTS,CaV13 FRET inh,AID977621,AID977628,others
COc1cccc(NC(=O)c2ccc(-c3ccc([N+](=O)[O-])cc3)o2)c1,·,2,-28*,-8,-23,·,
COc1cc(SC)ccc1C(=O)Nc1cccc(S(=O)(=O)NC2=NCCCCC2)c1,-7,1,-9,-7,·,·,
CCCn1nnc(NC(=O)c2ccc(-c3cccc(Cl)c3)o2)n1,0,·,·,-4,·,·,
CN1CCN(C(=O)C[C@@H]2C[C@H]3c4cc(NC(=O)c5ccc6c(c5)OCO6)ccc4O[C@H]3[C@@H](CO)O2)CC1,-1,0,3,·,·,·,
COc1ccc(CCNC(=O)CSCc2ccc(Cl)cc2)cc1OC,·,·,-22,-2,·,·,
O=C(Nc1ccc2nc(-c3cccnc3)[nH]c2c1)c1ccco1,-5,1,-31*,-6,-13,·,
COCC#Cc1ccc2c(c1)O[C@@H](CN(C)Cc1ccc3c(c1)OCO3)[C@H](C)CN([C@H](C)CO)S2(=O)=O,4,-3,-18,·,·,·,
NC(=O)c1sc2nnc(-c3ccccc3)c(-c3ccccc3)c2c1N,3,2,-29*,-28,·,-8.1,
O=C(c1ccncc1)N1CC[C@@H]2[C@H](CO)Nc3ccc(Br)cc3[C@@H]21,-20,1,4,·,·,·,
CCc1ccc(OCC(=O)NCc2ccco2)c(Br)c1,-4,3,-21*,-7,-3.9,·,
COc1cccc(C(=O)Nc2cc(C)nn2-c2ccccc2)c1OC,-2,-1,-34*,-4,·,·,HepG2 tox=14
CCC(=O)N1C[C@@H](C)[C@H](OC)CN(C)C(=O)c2ccc(NC(=O)c3cnccn3)cc2OC[C@@H]1C,-3,1,2,·,·,·,
CCn1cc(CCC(=O)NCCc2ccccc2)c2ccccc21,0,·,-19*,-5,-8,?,
COc1ccc(NC(=O)Nc2cccc3c2O[C@@H](CN(C)S(=O)(=O)c2ccc(Cl)cc2)[C@H](C)CN([C@@H](C)CO)C3=O)cc1,3,-4,-2,·,-20,·,
C[C@@H]1CN([C@H](C)CO)C(=O)c2cccc(NC(=O)Nc3cccc4ccccc34)c2O[C@H]1CN(C)S(=O)(=O)c1cn(C)cn1,0,-3,-3,·,·,·,
CO[C@@H]1CN(C)C(=O)c2ccc(NC(=O)c3ccccc3)cc2OC[C@H](C)N(CC2CC2)C[C@@H]1C,-3,3,0,·,·,·,
Cc1cccc(C(=O)CC(=O)c2cc(Cl)ccc2O)c1,-1,·,·,·,·,·,
Cc1ccc(Nc2c(-c3ccc(N4CCOCC4)cc3)nc3ncccn23)c(C)c1,1,-1,-1,-9,·,·,
CCOC(=O)c1c(CSC(=N)N)n(C)c2cc(Br)c(OC(C)=O)cc12,·,-2,-27*,-5,·,·,
COCC(=O)Nc1ccc2c(c1)C(=O)N(C)[C@H]1CC[C@H](CC(=O)NC3CCCC3)O[C@H]1CO2,-4,2,-1,·,·,·,
CC(C)OCCCNC1=C(Cl)C(=O)c2ccccc2C1=O,-4,1,-45,-20,·,·,
NC(=S)NC1CC2CC1C1C=CCC21 (stereo not drawn),·,2,8,12,·,·,
Cc1ccc(S(=O)(=O)N2CC[C@H]3[C@H](CO)Nc4ccc(Br)cc4[C@H]32)cc1,56,2,-25*,·,·,?,HepG2 tox=24
COc1cccc(S(=O)(=O)N[C@H]2CC[C@@H](CC(=O)NC3CCC3)O[C@@H]2CO)c1,1,-2,-1,·,·,·,
COc1cccc(CNC(=O)CCC2CCCN(C(=O)c3cc4ccccc4o3)C2)c1 (stereo not drawn),3,-1,-32*,1,-4.2,·,
SMILES,Cneo AK release,CFTR F508del cor,rRNA inh HTS,CaV13 FRET inh,AID977621,AID977628,others
CC(C)NC(=O)N(C)C[C@H]1OCc2ccccc2-c2c(n(C)c3ccccc23)C(=O)N([C@H](C)CO)C[C@H]1C,-2,0,-2,·,·,·,
FC(F)(F)c1ccc(-c2nc3ccccc3s2)cc1,-2,1,0,-10,·,·,
CCOC(=O)C(C)Sc1nc(N2CCOCC2)c2c(c1C#N)CC(C)(C)OC2 (stereo not drawn),1,-1,-29*,-22,-11,-10,
O=C(C[C@H]1CC[C@H](NC(=O)Nc2ccccc2F)[C@H](CO)O1)NCc1ccc(-c2ccccc2)cc1,·,-1,-20*,·,-6.5,?,
N#C/C(=N\Nc1ccc(Cl)cc1)C(N)=S,-4,?,-52,-2,·,·,
COc1cc2c(cc1[N+](=O)[O-])-c1ccc([N+](=O)[O-])cc1C2,-1,2,-23*,-5,·,?,HepG2 tox=-23
CO[C@H]1CN(C)C(=O)c2cc(NC(=O)c3ccc(F)cc3)ccc2OC[C@H](C)N(C(C)=O)C[C@H]1C,60,-1,2,·,·,·,
Nc1ccc2nc(-c3ccc(Cl)cc3)[nH]c2c1,-1,1,-17*,-7,·,-8.8,
Cc1ccc(C)c(-c2[nH]ncc2CN2CCCC(CO)(Cc3ccccc3C)C2)c1 (stereo not drawn),·,2,-30*,-3,-8.9,·,
COc1ccc(S(=O)(=O)N2CCOc3ccccc32)cc1,-2,5,-22*,-3,0.4,-17,
COc1ccc(S(=O)(=O)N(C)C[C@@H]2Oc3ccc(NC(=O)Nc4c(C)noc4C)cc3CC(=O)N([C@@H](C)CO)C[C@@H]2C)cc1,-2,-2,-2,·,·,·,
COc1ccc(NS(=O)(=O)c2cc(NC(=O)c3cnccn3)ccc2N2CCCC2)cc1,1,·,1,-2,·,·,
